Measured values as given in PubChem BioAssay.
The source made the active and inactive calls.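 How the source made its calls, unless noted: active means viability at or under a set limit in both replicates, limit being median viability minus 3 SD (cut at about 48% in these data, passing the limit was not always enough); inconclusive means at or under the limit in just one replicate; inactive means at or above the limit in both replicates.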

Columns and labels:
[1] = reducers of endogenous Her2 protein level, primary screen, SKBR3 breast tumor cells, AlphaScreen, ATP viability (AID 461;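 active means Her2 level under about 52% in both replicate screens, with viability over 70% of control, limit read from the data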;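 on Her2 level: lower value means less Her2 protein in the cells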;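 on viability: percent of carrier control wells set as 100% viability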); details: 18-24 h, measured here: SKBR3 viability, ATP luminescence, at 10 µM
[2] = molecular target: Receptor tyrosine-protein kinase erbB-2 (Homo sapiens) (UniProt P04626); test: as above; details: 18-24 h, at 10 µM, stronger effect = lower value
Chain of Receptor tyrosine-protein kinase erbB-2 (Homo sapiens) (P04626 whole entry, looked up): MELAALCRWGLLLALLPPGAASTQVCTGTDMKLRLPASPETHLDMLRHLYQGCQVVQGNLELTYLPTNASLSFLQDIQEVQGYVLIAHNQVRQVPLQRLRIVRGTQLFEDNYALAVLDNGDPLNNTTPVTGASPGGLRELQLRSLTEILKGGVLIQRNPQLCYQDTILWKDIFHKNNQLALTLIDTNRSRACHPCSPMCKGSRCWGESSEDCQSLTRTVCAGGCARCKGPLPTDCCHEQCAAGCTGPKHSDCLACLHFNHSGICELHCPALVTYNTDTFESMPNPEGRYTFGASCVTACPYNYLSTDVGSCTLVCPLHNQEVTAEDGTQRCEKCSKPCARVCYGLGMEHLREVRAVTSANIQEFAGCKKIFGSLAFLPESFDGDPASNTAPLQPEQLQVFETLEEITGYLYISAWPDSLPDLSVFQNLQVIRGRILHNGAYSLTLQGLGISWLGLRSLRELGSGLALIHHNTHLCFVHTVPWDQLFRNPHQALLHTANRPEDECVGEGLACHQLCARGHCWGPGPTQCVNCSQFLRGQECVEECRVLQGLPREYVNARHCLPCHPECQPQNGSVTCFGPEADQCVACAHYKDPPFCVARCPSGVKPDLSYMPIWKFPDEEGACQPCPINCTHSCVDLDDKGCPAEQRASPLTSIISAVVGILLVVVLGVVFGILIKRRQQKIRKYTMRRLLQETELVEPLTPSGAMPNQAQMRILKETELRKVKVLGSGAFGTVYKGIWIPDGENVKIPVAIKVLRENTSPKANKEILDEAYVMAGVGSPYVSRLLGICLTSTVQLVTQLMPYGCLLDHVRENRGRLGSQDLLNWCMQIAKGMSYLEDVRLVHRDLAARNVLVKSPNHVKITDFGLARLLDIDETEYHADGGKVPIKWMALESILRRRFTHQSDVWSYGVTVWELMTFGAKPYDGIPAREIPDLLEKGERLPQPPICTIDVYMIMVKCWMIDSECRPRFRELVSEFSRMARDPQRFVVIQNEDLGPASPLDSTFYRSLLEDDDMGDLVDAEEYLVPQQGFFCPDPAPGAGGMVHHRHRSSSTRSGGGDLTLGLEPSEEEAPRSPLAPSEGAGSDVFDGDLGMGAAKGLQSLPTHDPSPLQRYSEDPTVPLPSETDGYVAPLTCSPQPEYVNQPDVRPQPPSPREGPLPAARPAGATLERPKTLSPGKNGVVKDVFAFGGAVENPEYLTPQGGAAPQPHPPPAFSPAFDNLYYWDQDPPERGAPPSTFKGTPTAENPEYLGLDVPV

[3] = SK-BR-3 cell growth inhibitors, pilot screen, 24 h, human (AID 572;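 active means viability at or below 10% of carrier control in both of two separate runs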;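 further: compound exposure lasted between 18 and 24 h rather than exactly 24 h; 100% = carrier-treated control wells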); details: SK-BR-3 viability, CellTiter-Glo luminescence, at 10 µM, stronger effect = lower value
[4] = HUVEC growth inhibition – cell-based, human, primary screen (AID 575;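 active means viability at or below 30% in both replicate assays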;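 further: 100% = median of untreated cell wells with 0.1% DMSO on each plate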); details: HUVEC proliferation, CellTiter-Glo luminescence, 72 h; at 10 µM; stronger effect = lower value
Procedure, shortened: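 system = HUVEC primary cells | amount = 1250 cells/well | buffer or medium = supplemented EBM, 2% fetal bovine serum | dosing = single-point 10 µM, DMSO 0.1% final | times = 72 h compound incubation | detection = CTG luminescence | read-out = % viability relative to median vehicle-well signal on each plate | control set = vehicle and MePR control wells | format = collagen-coated 384-well format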

[5] = growth inhibitors of H69AR lung tumor, primary screen, human, duplicate replicates (AID 580); details: H69AR lung tumor cells viability, ATP luminescence, 72 h; at 10 µM; stronger effect = lower value;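 further: 100% = mean luminescence of untreated wells and 0% = no signal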
[6] = reversal of MRP1-mediated doxorubicin resistance, pilot screen, H69AR cells, doxorubicin co-treatment (AID 601;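 active means viability loss from added drug above about 55%, and viability with drug at most 40%, in both replicates, limit read from the data, passing the limit was not always enough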); details: CellTiter-Glo, 72 h, at 10 µM; for differential viability (reversal): stronger effect = higher value
[7] = 384-well plate pilot, post-Golgi transport modulator project, inhibition of yeast transport mutant growth (AID 636; in the data active means inhibition above about 31%); details: absorbance 615 nm, about 18 h, stronger effect = higher value
[8] = growth suppression of yeast trafficking mutant, preliminary HTS, modulators of trafficking downstream of Golgi apparatus project, 1536-format plate, OD 615 nm (AID 637; in the data active means inhibition above about 30%); details: yeast transport mutant growth, absorbance 615 nm, 18 h; stronger effect = higher value
[9] = H69AR cells + 2 uM doxorubicin, measured here: viability with 2 uM doxorubicin, stronger effect = lower value
[10] = H69AR cells, compound alone cytotoxicity

Row | SMILES | viability [1] [%] | Her2 level [2] | viability [3] | viability [4] | viability [5] | differential viability (reversal) ([6]; H69AR cells + 2 uM doxorubicin) | viability [6, 9] [%] | viability [6, 10] [%] | inhibition [7] | inhibition [8]
1 | COc1cc2c(cc1OC)C(c1cc(OC)c(OC)c(OC)c1)NCC2 (stereo not given) | 95.5 | 81% (inactive) | 95.5% (inactive) | 92.4% (inactive) | 91.9% (inactive) | -0.03% (inactive) | 91.9 | 91.9 | -3.95% (inactive) | -0.97% (inactive)
2 | O=C(OCn1nnc2ccccc2c1=O)C1CCN(S(=O)(=O)c2cccs2)CC1 | 97 | 133% (inactive) | 97% (inactive) | 97.7% (inactive) | 105% (inactive) | 1.22% (inactive) | 104 | 105 | 1.54% (inactive) | -4.67% (inactive)
3 | Cc1ccnc(NC(=O)CCC(=O)N(CC(=O)NC2CCCCC2)c2cccc(C)c2C)c1 | 92.5 | 97.5% (inactive) | 92.5% (inactive) | 92.1% (inactive) | 86.7% (inactive) | -7.79% (inactive) | 94.5 | 86.7 | 0% (inactive) | 22.6% (inactive)
4 | Cc1cccc(N=C2NC(=O)CS2)c1C | 108 | 80% (inactive) | 108% (inactive) | 87.1% (inactive) | 91.9% (inactive) | 3.6% (inactive) | 88.3 | 91.9 | 0.4% (inactive) | -0.81% (inactive)
5 | Cc1cccc(-c2c3c(=O)n(C)c(=O)n(C)c3cn2-c2ccc(O)cc2)c1 | 102 | 80% (inactive) | 102% (inactive) | 108% (inactive) | 86.6% (inactive) | -6.51% (inactive) | 93.1 | 86.6 | -3.11% (inactive) | -2.38% (inactive)
6 | COc1ccc(Cn2nnnc2C(c2cccs2)N2CCOCC2)cc1 (stereo not given) | 105 | 123% (inactive) | 105% (inactive) | 90.9% (inactive) | 109% (inactive) | -1.24% (inactive) | 111 | 109 | 3.16% (inactive) | 5.33% (inactive)
7 | O=C(NCc1ccco1)c1csc(Nc2ccccc2Cl)n1 | 70.5 | 97.5% (inactive) | 70.5% (inactive) | 60.5% (inactive) | 78.2% (inactive) | -1.24% (inactive) | 79.4 | 78.2 | -8.24% (inactive) | -5.25% (inactive)
8 | C=Cn1c(C(=O)O)cc(CC)c1-c1ccccc1 | 96 | 101% (inactive) | 96% (inactive) | 100% (inactive) | 106% (inactive) | 2.8% (inactive) | 104 | 106 | -4.4% (inactive) | -7.42% (inactive)
9 | CCc1ccc(NC(=O)C2CC(=O)N(C(C)C)C2)cc1 (stereo not given) | 111 | 104% (inactive) | 111% (inactive) | 100% (inactive) | 90.8% (inactive) | -3.8% (inactive) | 94.6 | 90.8 | -4.13% (inactive) | -2.46% (inactive)
10 | CCOC(=O)Nc1sc(=S)n(C)c1C | 92.5 | 96% (inactive) | 92.5% (inactive) | 104% (inactive) | 98% (inactive) | 3.1% (inactive) | 94.9 | 98 | -3.95% (inactive) | 0.16% (inactive)
11 | COc1ccc(OC)c(C2=NOC(C(=O)NCCN3CCOCC3)C2)c1 (stereo not given) | 107 | 89.5% (inactive) | 107% (inactive) | 102% (inactive) | 90.6% (inactive) | 5.3% (inactive) | 85.3 | 90.6 | -1.18% (inactive) | -3.27% (inactive)
12 | C=CCn1c(=O)[nH]c2cc(C(=O)N3CCN(c4cc(C)ccc4C)CC3)ccc2c1=O | 81.5 | 79.5% (inactive) | 81.5% (inactive) | 71.7% (inactive) | 41.3% (active) | 7.67% (inactive) | 33.6 | 41.3 | -6.76% (inactive) | -0.83% (inactive)
13 | O=C(Nn1cnnc1)c1cc2c(s1)CCCC2 | 100 | 95.5% (inactive) | 100% (inactive) | 80% (inactive) | 102% (inactive) | -2.61% (inactive) | 104 | 102 | -3.42% (inactive) | -4% (inactive)
14 | O=S(=O)(c1ccccc1)c1nc(-c2cccs2)oc1NCC1CCCO1 (stereo not given) | 84.5 | 97% (inactive) | 84.5% (inactive) | 87.9% (inactive) | 99.7% (inactive) | -2.42% (inactive) | 102 | 99.7 | 2.67% (inactive) | 10.7% (inactive)
15 | CCOc1cc(C)c(Cl)cc1S(=O)(=O)N(C)C | 106 | 90.5% (inactive) | 106% (inactive) | 103% (inactive) | 95.4% (inactive) | 8.76% (inactive) | 86.6 | 95.4 | -3.03% (inactive) | -2.1% (inactive)
16 | Cc1ccc(NC2=NC(c3ccccc3)n3c(nc(C)cc3=O)N2)cc1 (stereo not given) | 86.5 | 82% (inactive) | 86.5% (inactive) | 93.5% (inactive) | 88.5% (inactive) | 11.3% (inactive) | 77.2 | 88.5 | -2.11% (inactive) | 2.55% (inactive)
17 | COCCN(C(=O)c1csnn1)C(C(=O)NC1CCCCC1)c1cccs1 (stereo not given) | 100 | 89% (inactive) | 100% (inactive) | 94.7% (inactive) | 98.9% (inactive) | 11% (inactive) | 87.9 | 98.9 | -7.6% (inactive) | 2.86% (inactive)
18 | CS(=O)(=O)c1ccc2nc(NC(=O)C3C4C=CC(C4)C3C(=O)O)sc2c1 (stereo not given) | 96 | 154% (inactive) | 96% (inactive) | 101% (inactive) | 104% (inactive) | 13.3% (inactive) | 90.3 | 104 | -2.5% (inactive) | -12.8% (inactive)
19 | COCCOC(=O)/C=C1/NC(=O)CS1 | 96.5 | 94.5% (inactive) | 96.5% (inactive) | 106% (inactive) | 93.8% (inactive) | 4.28% (inactive) | 89.6 | 93.8 | -5.6% (inactive) | 1.48% (inactive)
20 | c1cn2cc(CSC3CCCCC3)nc2s1 | 84 | 80% (inactive) | 84% (inactive) | 86.5% (inactive) | 97.2% (inactive) | 10.9% (inactive) | 86.4 | 97.2 | -7.16% (inactive) | 6.35% (inactive)
21 | CCOC(=O)CNS(=O)(=O)c1c(C)noc1C | 110 | 104% (inactive) | 110% (inactive) | 70.6% (inactive) | 107% (inactive) | 20.6% (inactive) | 86.2 | 107 | -4.47% (inactive) | 2.73% (inactive)
22 | O=C(COC(=O)CCc1c[nH]c2ccccc12)NC1CCS(=O)(=O)C1 (stereo not given) | 87.5 | 96% (inactive) | 87.5% (inactive) | 90.8% (inactive) | 90.1% (inactive) | 1.06% (inactive) | 89.1 | 90.1 | 1.04% (inactive) | -4.76% (inactive)
23 | N#Cc1nc(-c2ccco2)oc1NCCc1ccccc1 | 92.5 | 98.5% (inactive) | 92.5% (inactive) | 90.6% (inactive) | 97.4% (inactive) | 14.8% (inactive) | 82.6 | 97.4 | -5.58% (inactive) | -10.5% (inactive)
24 | Cc1ccc(Nc2nc(CSc3nnnn3C)cs2)cc1 | 101 | 96% (inactive) | 101% (inactive) | 95.3% (inactive) | 113% (inactive) | 25.7% (inactive) | 87.4 | 113 | -7.24% (inactive) | -1.45% (inactive)
25 | CCOC(=O)c1c(N)sn(-c2ccccc2)c1=S | 87 | 108% (inactive) | 87% (inactive) | 101% (inactive) | 85.3% (inactive) | -5.28% (inactive) | 90.6 | 85.3 | -0.9% (inactive) | 2.17% (inactive)
26 | Cc1ccc(S(=O)(=O)C2(C(=O)Nc3nccs3)CC2)cc1 | 95 | 95% (inactive) | 95% (inactive) | 93.7% (inactive) | 101% (inactive) | 5.59% (inactive) | 95 | 101 | -2.44% (inactive) | -2.33% (inactive)
27 | CC(=O)C1=C(O)C(=O)N(Cc2ccco2)C1c1ccc2c(c1)OCO2 (stereo not given) | 108 | 84.5% (inactive) | 108% (inactive) | 119% (inactive) | 112% (inactive) | 7.12% (inactive) | 105 | 112 | -5.07% (inactive) | 0.48% (inactive)
28 | CCOC(=O)c1[nH]c(=O)c2ccccc2c1O | 106 | 94.5% (inactive) | 106% (inactive) | 95.8% (inactive) | 90.8% (inactive) | -0.03% (inactive) | 90.8 | 90.8 | -10% (inactive) | -8.41% (inactive)
29 | O=S(NCc1ccco1)C12CC3CC(CC(C3)C1)C2 (stereo not given) | 104 | 116% (inactive) | 104% (inactive) | 93.5% (inactive) | 88% (inactive) | 3.96% (inactive) | 84 | 88 | -1.08% (inactive) | -5.4% (inactive)
30 | CCOC(=O)C1=C(C)Nc2ncnn2C1c1ccccc1F (stereo not given) | 94 | 110% (inactive) | 94% (inactive) | 116% (inactive) | 95.6% (inactive) | -5% (inactive) | 101 | 95.6 | -0.92% (inactive) | -1.29% (inactive)
